Measured values collected from several papers.
Compare with care: the assays were run in different laboratories.
Observed: metabolic stability

SMILES | host | medium | tested at | time | pH | notes | scaled CLint [mL/min/kg]
CCOc1c(O)cc(Br)c2c1CN1CCc3cc(OCC(F)F)c(O)cc3[C@@H]1C2 | mouse | liver S9 | 2 µM | – | pH 7.4 | – | 1040
CC(=O)Nc1cc(Nc2cc(NC3CC3)n3ncc(C#N)c3n2)ccc1N(C)C[C@@H]1CCCN1 | male CD-1 mouse | hepatocytes | 1 µM | – | – | serum-free | 171
COc1cc(C2Oc3cc([C@H]4Oc5cc(O)cc(O)c5C(=O)[C@@H]4O)ccc3OC2CO)ccc1O (stereo partly drawn) | mouse | liver microsomes | 1 µM | – | – | – | 66.5
Cc1ccc(-c2nc3ccccc3s2)cc1NC(=O)c1cc([N+](=O)[O-])c(F)cc1F | CD-1 mouse | liver microsomes | 1 µM | 1 h | pH 7.4 | – | 52
Cc1ccc(F)c2cc(C(=O)N[C@@H]3CCC[C@H](N4CCN(C)C(=O)C4)C3)[nH]c12 | mouse | hepatocytes | 0.5 µM | 1 h | – | – | 164
CN[C@@H]1CCN(c2ccc(Nc3cc(NC4CC4)n4ncc(C#N)c4n3)cc2NC(C)=O)C1 | male CD-1 mouse | hepatocytes | 1 µM | – | – | serum-free | 126
CCCN(C)Cc1cc(-c2[nH]c3cccc(F)c3c(=O)c2C)ccc1Cc1ccc(OC(F)(F)F)cc1 | mouse | liver microsomes | – | – | – | – | 1570
Cc1ccc(-c2nc3ccccc3s2)cc1NC(=O)c1cc([N+](=O)[O-])c(N2CCN(C)CC2)cc1Cl | CD-1 mouse | liver microsomes | 1 µM | 1 h | pH 7.4 | – | 105
Cc1ccc(F)c2cc(C(=O)N[C@@H]3CCC[C@H](c4ccncc4)C3)[nH]c12 | mouse | hepatocytes | 0.5 µM | 1 h | – | – | 399
Cc1cc(Cl)c(Cl)cc1NC(=O)c1ccc(N2CCNCC2)c([N+](=O)[O-])c1 | CD-1 mouse | liver microsomes | 1 µM | 1 h | pH 7.4 | – | 21
O=c1ccc2ccc(O)cc2o1 | mouse | liver S9 | 2 µM | – | pH 7.4 | – | 2120
Cc1ccc(F)c2cc(C(=O)N[C@@H]3CCC[C@H](N4CCN(S(C)(=O)=O)CC4)C3)[nH]c12 | mouse | hepatocytes | 0.5 µM | 1 h | – | – | 328
O=C(c1ccc(F)cc1)C1CCN(CCn2c(=O)[nH]c3ccccc3c2=O)CC1 | mouse | liver microsomes | – | – | – | – | 376
Cc1cc(NC(=O)Cc2ccc(F)c(C#N)c2)n(CC2CCCCC2)n1 | mouse | liver microsomes | – | – | – | – | 2970
O=C(Nc1cncc(-c2nc3ccccc3o2)c1)c1ccc(N2CCNCC2)c([N+](=O)[O-])c1 | CD-1 mouse | liver microsomes | 1 µM | 1 h | pH 7.4 | – | 10
